Experimental data: ChEMBL document CHEMBL3120133, “Discovery of a potent boronic acid derived inhibitor of the HCV RNA-dependent RNA polymerase” (J Med Chem, 2014)
Active and inactive are the calls of the source. No cut-off for these calls is given here.

Key:
[1] = Inhibition of C-terminal 6xHis-tagged Hepatitis C virus genotype 1b BK NS5B Cdelta21 RNA dependent RNA polymerase L47Q/F101Y/[…] mutant after 30 mins in presence of [alpha-33P]; design: species or system Hepatitis C virus (isolate BK)
Hepatitis C virus [2] = experiment: Antiviral activity against wild type Hepatitis C virus genotype 1b harboring C316N mutant infected in human HuH7 cells assessed as inhibition of viral replication after 48 hrs by luciferase reporter gene assay; assay type: functional, organism-based, Hepacivirus hominis; settings: Huh-7, 48 h
Hepatitis C virus [3] = experiment: Antiviral activity against wild type Hepatitis C virus genotype 1b infected in human HuH7 cells assessed as inhibition of viral replication after 48 hrs by luciferase reporter gene assay; assay type: functional, organism-based, Hepacivirus hominis; settings: Huh-7, 48 h
In short: (§1)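 Replicon-based readout (stable and transient replicon formats) in place of virus infection, with compound present for 2 days before EC50 determination.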

Hepatitis C virus [4] = experiment: Antiviral activity against wild type Hepatitis C virus genotype 1a infected in human HuH7 cells assessed as inhibition of viral replication after 48 hrs by luciferase reporter gene assay; assay type: functional, organism-based, Hepacivirus hominis; settings: subtype 1a, Huh-7, 48 h; in short: as §1
[5] = system: RNA-directed RNA polymerase (Hepacivirus hominis), O39930 [C316N]; experiment: Binding affinity to Hepatitis C virus genotype 1b NS5B Cdelta21 RNA dependent RNA polymerase 316N mutant assessed as dissociation half life at 10 uM by LC-MS/MS analysis; settings: Hepatitis C virus subtype 1b
In short: (§2)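 NS5B∆21 GT1b 316N (10 uM) saturated with 12uM inhibitor to pre-form the complex, then diluted 20-fold into 10 uM of the competing Palm II inhibitor to block rebinding. Bound compound was separated from free by rapid size-exclusion filtration over time, and both inhibitors were quantified by LC-MS. Off-rates were fitted to a single or two-phase exponential to give t1/2.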

[6] = biological target: RNA-directed RNA polymerase (Hepacivirus hominis, UniProt O39930, C316N); experiment: Inhibition of Hepatitis C virus genotype 1b NS5B Cdelta21 RNA dependent RNA polymerase 316N mutant using biotinylated polyC:oligoG/[alpha-P33]-GTP as template/substrate preincubated for 15 mins followed by template/substrate addition by scintillation proximity assay; design: species or system Hepatitis C virus subtype 1b
In short: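 Isolated NS5B at 30 nM was preincubated with inhibitor for 15 min before reaction start. The IC50 was determined from the polymerase assay.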

Hepatitis C virus [7] = experiment: Antiviral activity against wild type Hepatitis C virus genotype 1b harboring S365T mutant infected in human HuH7 cells assessed as inhibition of viral replication after 72 hrs by Bright-glo luciferase reporter gene assay; assay type: functional, organism-based, Hepacivirus hominis; settings: Huh-7, 72 h
Hepatitis C virus [8] = experiment: Antiviral activity against wild type Hepatitis C virus genotype 1b harboring C316F mutant infected in human HuH7 cells assessed as inhibition of viral replication after 72 hrs by Bright-glo luciferase reporter gene assay; assay type: functional, organism-based, Hepacivirus hominis; settings: Huh-7, 72 h
Hepatitis C virus [9] = experiment: Antiviral activity against wild type Hepatitis C virus genotype 1a harboring C316Y mutant infected in human HuH7 cells assessed as inhibition of viral replication after 48 hrs by luciferase reporter gene assay; assay type: functional, organism-based, Hepacivirus hominis; settings: subtype 1a, Huh-7, 48 h
Hepatitis C virus [10] = experiment: Antiviral activity against wild type Hepatitis C virus genotype 1b harboring C316Y mutant infected in human HuH7 cells assessed as inhibition of viral replication after 72 hrs by Bright-glo luciferase reporter gene assay; assay type: functional, organism-based, Hepacivirus hominis; settings: Huh-7, 72 h
[11] = Stability of the compound; assay type: physicochemical
Huh-7 = experiment: Cytotoxicity in human HuH7 cells assessed as cell viability after 72 hrs by CellTitre-glo luminescence assay; assay type: cell-based; settings: huh-7, 72 h
[12] = Bioavailability in Sprague-Dawley rat at 1 mg/kg, iv and 5 mg/kg, po; assay type: ADME, organism-based; settings: in vivo
[13] = Clearance in Sprague-Dawley rat at 1 mg/kg, iv and 5 mg/kg, po; assay type: ADME, organism-based; settings: in vivo
[14] = system: Hepatitis C virus (isolate BK); experiment: Inhibition of C-terminal 6xHis-tagged Hepatitis C virus genotype 1b BK NS5B Cdelta21 RNA dependent RNA polymerase L47Q/F101Y/[…] mutant expressed in Escherichia coli BL21(DE3) using radiolabelled CTP/5'-A(8)CG-3' as substrate/template assessed as inhibition of pCpG dimer formation at 0.016 to 10 uM
[15] = system: RNA-directed RNA polymerase (Hepacivirus hominis), O39930 [C316N]; experiment: Binding affinity to Hepatitis C virus genotype 1b NS5B Cdelta21 RNA dependent RNA polymerase 316N mutant assessed as dissociation half life at 0.6 uM by LC-MS/MS analysis; settings: Hepatitis C virus subtype 1b; in short: as §2

Chain of RNA-directed RNA polymerase (Hepacivirus hominis), O39930 [C316N] (O39930 entry or part of it C316N): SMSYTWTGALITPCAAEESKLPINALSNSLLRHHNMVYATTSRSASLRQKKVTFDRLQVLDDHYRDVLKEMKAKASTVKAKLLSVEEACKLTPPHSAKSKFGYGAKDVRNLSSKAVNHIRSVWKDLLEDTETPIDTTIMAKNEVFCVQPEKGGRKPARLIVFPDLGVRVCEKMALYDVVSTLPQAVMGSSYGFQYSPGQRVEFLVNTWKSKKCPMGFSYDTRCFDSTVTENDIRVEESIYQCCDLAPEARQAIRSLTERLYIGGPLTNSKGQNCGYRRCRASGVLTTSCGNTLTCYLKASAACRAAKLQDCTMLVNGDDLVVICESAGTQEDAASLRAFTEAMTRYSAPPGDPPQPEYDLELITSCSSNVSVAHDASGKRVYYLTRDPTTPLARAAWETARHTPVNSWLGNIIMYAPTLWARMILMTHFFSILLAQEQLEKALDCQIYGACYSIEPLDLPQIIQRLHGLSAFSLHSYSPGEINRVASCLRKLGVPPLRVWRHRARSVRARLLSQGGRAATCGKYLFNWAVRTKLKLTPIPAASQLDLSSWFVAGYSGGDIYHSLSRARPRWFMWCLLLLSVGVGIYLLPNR
Chain of RNA-directed RNA polymerase (O39930 entry or part of it C316N): as above

Row | SMILES | IC50 [1] | EC50 (Hepatitis C virus [2]) | EC50 (Hepatitis C virus [3]) | EC50 (Hepatitis C virus [4]) | T1/2 [5] | IC50 [6] | EC50 (Hepatitis C virus [7]) | EC50 (Hepatitis C virus [8]) | EC50 (Hepatitis C virus [9]) | EC50 (Hepatitis C virus [10]) | Stability [11] | Activity (Huh-7) | bioavailability [12] | clearance [13] | inhibition [14] | T1/2 [15]
1 | CNC(=O)c1c(-c2ccc(F)cc2)oc2cc(N(Cc3ccccc3)S(C)(=O)=O)c(C3CC3)cc12 | 50 nM | 440 nM | 18 nM | 58 nM | – | – | – | – | – | – | – | – | – | – | – | –
2 | CNC(=O)c1c(-c2ccc(F)cc2)oc2cc(N(CCO)S(C)(=O)=O)c(C3CC3)cc12 [NESBUVIR] | 40 nM | 100 nM | 18 nM | 27 nM | 1.7 h | 160 nM | 1300 nM | 2500 nM | 1900 nM | 420 nM | – | – | – | – | – | –
3 | CNC(=O)c1c(-c2ccc(F)cc2)oc2cc(N(Cc3cccc(B(O)O)c3)S(C)(=O)=O)c(C3CC3)cc12 | 30 nM | 120 nM | 6.9 nM | 8.8 nM | – | – | – | – | – | – | – | – | – | – | – | –
4 | CNC(=O)c1c(-c2ccc(F)cc2)oc2cc(N(CC3COB(O)C3)S(C)(=O)=O)c(C3CC3)cc12 (racemic) | 50 nM | 7.6 nM | 2.8 nM | 2.9 nM | – | – | – | – | – | – | Stable | Non-toxic | – | – | – | –
5 | CNC(=O)c1c(-c2ccc(F)cc2)oc2cc(N(Cc3ccc4c(c3)COB4O)S(C)(=O)=O)c(C3CC3)cc12 | 40 nM | 16 nM | 2.7 nM | 9.5 nM | – | – | – | – | – | – | – | – | – | – | – | –
6 | CNC(=O)c1c(-c2ccc(F)cc2)oc2cc(N(CC3=CB(O)OC3)S(C)(=O)=O)c(C3CC3)cc12 | 50 nM | 13 nM | 1.9 nM | 9.6 nM | – | – | – | – | – | – | Stable | Non-toxic | – | – | – | –
7 | CNC(=O)c1c(-c2ccc(F)cc2)oc2cc(N(Cc3ccc(B(O)O)cc3)S(C)(=O)=O)c(C3CC3)cc12 | 32 nM | 13 nM | 2.6 nM | 2.7 nM | – | – | – | – | 120 nM | – | – | – | < 3% | 36 mL/min/kg | – | –
8 | CNC(=O)c1c(-c2ccc(F)cc2)oc2cc(N(C[C@H]3COB(O)C3)S(C)(=O)=O)c(C3CC3)cc12 | 50 nM | 11 nM | 2.9 nM | 5.3 nM | – | – | – | – | – | – | Stable | Non-toxic | – | 32 mL/min/kg | – | –
9 | CNC(=O)c1c(-c2ccc(F)cc2)oc2cc(N(CCC3OB(O)c4ccccc43)S(C)(=O)=O)c(C3CC3)cc12 (racemic) | 32 nM | 12 nM | 3.5 nM | 7.4 nM | – | – | – | – | 790 nM | – | – | – | – | – | – | –
10 | CNC(=O)c1c(-c2ccc(F)cc2)oc2cc(N(CCC3COB(O)C3)S(C)(=O)=O)c(C3CC3)cc12 (racemic) | 50 nM | 5.6 nM | 3.1 nM | 6.1 nM | – | – | – | – | – | – | Stable | Non-toxic | – | – | – | –
11 | CNC(=O)c1c(-c2ccc(F)cc2)oc2cc(N(Cc3cc(F)c4c(c3)COB4O)S(C)(=O)=O)c(C3CC3)cc12 | 32 nM | 12 nM | 3.2 nM | 5.8 nM | – | – | 84 nM | 110 nM | 190 nM | 16 nM | – | – | – | – | – | –
12 | CNC(=O)c1c(-c2ccc(F)cc2)oc2cc(N(CCOCB(O)O)S(C)(=O)=O)c(C3CC3)cc12 | 40 nM | 3.9 nM | 3.2 nM | 6.7 nM | – | – | – | – | – | – | – | – | – | 25 mL/min/kg | – | –
13 | CNC(=O)c1c(-c2ccc(F)cc2)oc2cc(N(Cc3ccc(B(O)O)c(OC)c3)S(C)(=O)=O)c(C3CC3)cc12 | 100 nM | 50 nM | 3.6 nM | 12 nM | – | – | – | – | – | – | – | – | – | – | – | –
14 | CNC(=O)c1c(-c2ccc(F)cc2)oc2cc(N(C[C@@H]3COB(O)C3)S(C)(=O)=O)c(C3CC3)cc12 | 63 nM | 13 nM | 4.6 nM | 7.6 nM | – | – | 6.5 nM | 37 nM | 830 nM | 11 nM | – | – | – | 6.6 mL/min/kg | – | –
15 | CNC(=O)c1c(-c2ccc(F)cc2)oc2cc(N(CC3CCB(O)O3)S(C)(=O)=O)c(C3CC3)cc12 (racemic) | 100 nM | 52 nM | 6.5 nM | 8.8 nM | – | – | – | – | – | – | Stable | Non-toxic | – | – | – | –
16 | CNC(=O)c1c(-c2ccc(F)cc2)oc2cc(N(Cc3ccc(B(O)O)c(C)c3)S(C)(=O)=O)c(C3CC3)cc12 | 80 nM | 5.4 nM | 2.2 nM | 4.8 nM | – | – | – | – | – | – | – | – | – | – | – | –
17 | CNC(=O)c1c(-c2ccc(F)cc2)oc2cc(N(CC3CCOB(O)C3)S(C)(=O)=O)c(C3CC3)cc12 (racemic) | 80 nM | 38 nM | 3.7 nM | 9.1 nM | – | – | – | – | – | – | Stable | Non-toxic | – | – | – | –
18 | CNC(=O)c1c(-c2ccc(F)cc2)oc2cc(N(Cc3ccc(P(=O)(O)O)cc3)S(C)(=O)=O)c(C3CC3)cc12 | 20 nM | > 5000 nM | 760 nM | 2200 nM | – | – | – | – | – | – | – | – | – | – | – | –
19 | CCOP(=O)(OCC)c1ccc(CN(c2cc3oc(-c4ccc(F)cc4)c(C(=O)NC)c3cc2C2CC2)S(C)(=O)=O)cc1 | 100 nM | 480 nM | 20 nM | 36 nM | – | – | – | – | – | – | – | – | – | – | – | –
20 | CNC(=O)c1c(-c2ccc(F)cc2)oc2cc(N(Cc3ccc(C(=O)O)cc3)S(C)(=O)=O)c(C3CC3)cc12 | 25 nM | 3200 nM | 150 nM | 290 nM | – | – | – | – | – | – | – | – | – | – | – | –
21 | CNC(=O)c1c(-c2ccc(F)cc2)oc2cc(N(Cc3ccc4c(c3)CCOB4O)S(C)(=O)=O)c(C3CC3)cc12 | 40 nM | 9 nM | 4.2 nM | 7 nM | – | – | – | – | 350 nM | – | – | – | – | – | – | –
22 | CNC(=O)c1c(-c2ccc(F)cc2)oc2cc(N(Cc3ccc(B(O)O)c(F)c3)S(C)(=O)=O)c(C3CC3)cc12 | 50 nM | 1.9 nM | 1.7 nM | 3 nM | – | 130 nM | 4.2 nM | 3.8 nM | 3.2 nM | 1.4 nM | – | – | – | – | Active | 4.3 h
23 | CNC(=O)c1c(-c2ccc(F)cc2)oc2cc(N(Cc3ccc(S(=O)(=O)O)cc3)S(C)(=O)=O)c(C3CC3)cc12 | 16 nM | > 5000 nM | 1800 nM | > 5000 nM | – | – | – | – | – | – | – | – | – | – | – | –
24 | CNC(=O)c1c(-c2ccc(F)cc2)oc2cc(N(Cc3ccc4c(c3)B(O)OC4)S(C)(=O)=O)c(C3CC3)cc12 | 32 nM | 64 nM | 4.9 nM | 7.4 nM | – | – | – | – | – | – | – | – | – | – | – | –
25 | CNC(=O)c1c(-c2ccc(F)cc2)oc2cc(N(Cc3cccc4c3COB4O)S(C)(=O)=O)c(C3CC3)cc12 | 32 nM | 110 nM | 4.9 nM | 17 nM | – | – | – | – | – | – | – | – | – | – | – | –
26 | CNC(=O)c1c(-c2ccc(F)cc2)oc2cc(N(CC3CCB(O)OC3)S(C)(=O)=O)c(C3CC3)cc12 (racemic) | 63 nM | 56 nM | 6.4 nM | 9.7 nM | – | – | – | – | – | – | Stable | Non-toxic | – | – | – | –
